NR2E3 ag-1: inhibitors of NR2E3-RetCOR corepressor binding, primary screen, NR2E3 agonist project, biochemical, TR-FRET, GST-NR2E3, biotin-RetCOR. 1536-well. hit rate 0.12% among 320,000. AID 2300, 2010. inhibition of corepressor binding, % at 4.78 µM;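 active means percent inhibition above the cutoff of mean plus 3 SD of all tested compounds, set per screening campaign, cut at about 20% in these data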;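 further: 0% = DMSO wells and 100% = biotin wells as full block of FRET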
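Test system: GST-NR2E3 and biotin-RetCOR proteins | Quantity: 1.35 nM GST-tagged NR2E3 final | Medium: Tris pH 7.5 | Also added: 7 nM biotin-RetCOR | Dosing: Compound at 4.8 µM, single dose | Timing: 5 h at 4 °C | Detection: Time-resolved FRET | Read-out basis: Percent inhibition | Benchmarks: Biotin wells as high control, 0.6% DMSO wells as low control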
NR2E3 ag-2: NR2E3 agonists in two-hybrid cells, primary screen, cell-based, luminescence, CHO-S, Gal4-NCOR/VP16-NR2E3; AID 602229, 2012; luciferase; Photoreceptor-specific nuclear receptor (Homo sapiens), Q9Y5X4; hit rate 0.35% among 360,000; inhibition of corepressor binding, % at 3.98 µM;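 active means inhibition above the mean of all tested compounds plus 3 SD, cut at about 70% in these data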;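 further: 0% = DMSO with NR2E3 transfected cells and 100% = cells lacking NR2E3 construct; higher means lower luciferase signal from less NR2E3 corepressor binding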
NR1D1 modulator: modulators of Rev-erb alpha DNA binding, primary screen, biochemical, FITC-DNA, fluorescence polarization, uHTS | activity, % at 10 µM | Rev-erbα–FITC-DNA binding, 90 min | hit rate 0.79% among 370,000;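 active means activity above about 14%, limit read from the data; passing the limit was not always enough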;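 further: 0% = DMSO wells with 35 nM protein and 100% = DMSO wells with 750 nM protein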
Target sequence (P20393 whole entry, looked up): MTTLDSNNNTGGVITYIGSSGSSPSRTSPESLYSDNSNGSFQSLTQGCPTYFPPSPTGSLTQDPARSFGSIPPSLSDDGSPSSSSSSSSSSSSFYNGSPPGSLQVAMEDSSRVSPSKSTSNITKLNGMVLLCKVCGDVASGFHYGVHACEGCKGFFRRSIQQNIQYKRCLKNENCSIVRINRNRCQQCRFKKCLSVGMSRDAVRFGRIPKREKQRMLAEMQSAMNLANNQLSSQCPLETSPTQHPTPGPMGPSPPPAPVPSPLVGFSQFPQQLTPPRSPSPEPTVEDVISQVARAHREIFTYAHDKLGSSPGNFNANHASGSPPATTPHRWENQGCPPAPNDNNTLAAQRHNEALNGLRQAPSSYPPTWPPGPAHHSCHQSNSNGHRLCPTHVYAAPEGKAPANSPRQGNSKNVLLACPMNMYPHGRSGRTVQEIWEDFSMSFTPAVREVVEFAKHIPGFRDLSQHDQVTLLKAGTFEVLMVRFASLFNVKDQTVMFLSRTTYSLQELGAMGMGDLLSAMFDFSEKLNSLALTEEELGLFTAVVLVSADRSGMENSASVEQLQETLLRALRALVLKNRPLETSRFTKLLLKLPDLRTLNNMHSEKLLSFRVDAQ
PG9 binder: binders of HIV-1 gp120 antibody PG9, primary screen, biochemical, TR-FRET. TR-FRET gp120-PG9 antibody binding. inhibition, % at 6.7 µM. hit rate 0.43% among 360,000. AID 624416, 2012; in the data active means inhibition above about 8.5%
PG9 binder conf: binders of anti-gp120 antibody PG9, confirmation, biochemical, TR-FRET; shares compounds with PG9 binder; TR-FRET PG9 antibody binding; inhibition, % at 6.7 µM; hit rate 90% among 1,500; AID 651571, 2012; in the data active means inhibition above about 9%
PGV04 Ab binding: binders of control antibody PGV04, counter-screen for PG9 antibody binder project, biochemical, TR-FRET, distinct HIV envelope site; shares compounds with PG9 binder; TR-FRET PGV04 antibody-gp120 binding; inhibition, % at 6.7 µM; hit rate 95% among 1,500; in the data active means inhibition above about 9.5%
PG9 bind DR: small-molecule binders of antibody PG9, dose response, biochemical, TR-FRET, HIV-1 gp120 antibody. shares compounds with PG9 binder. TR-FRET PG9 antibody-gp120 binding inhibition. IC50, µM. 95 tested, under 10 active. AID 651848, 2012; in the data active means IC50 below about 10 µM
PGV04 DR counter: binders of control antibody PGV04, dose response, counter-screen for PG9 antibody binder project, biochemical, TR-FRET, distinct HIV envelope site; shares compounds with PG9 binder; TR-FRET binding to control antibody PGV04; IC50, µM; hit rate 20% among 95
PG126 binding DR: binders of control antibody PG126, dose response, counter-screen for PG9 antibody binder project, biochemical, TR-FRET, distinct HIV envelope site. TR-FRET binding to antibody PG126, counterscreen. AID 651939, 2012. IC50, µM. hit rate 20% among 95. shares compounds with PG9 binder
NR1D1 mod conf: modulators of Rev-erb alpha DNA binding, confirmation, biochemical, FITC-DNA, fluorescence polarization, single point | shares compounds with NR1D1 modulator | AID 1259319, 2017 | 90 min | hit rate 61% among 3,000 | activation, % at 25 µM;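 active means activation at or above a set limit, or at least 3 SD above the negative control mean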;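 further: 0% = 35 nM protein with DMSO and 100% = 750 nM protein high control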
RORg DNA counter: modulation of RORgamma DNA binding, dose response, counter-screen for Rev-erb alpha modulator project, biochemical, fluorescence polarization, FITC-DNA | shares compounds with NR1D1 modulator | purified RORgamma protein-FITC-DNA binding | IC50, µM | hit rate 8% among 910 | AID 1259320, 2017;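 active means Compounds whose fitted half-maximal concentration for disrupting protein-DNA binding is below 10 micromolar; the record names Rev-erb in its text, so the target is in doubt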
* marks the source's active call; other numbers are inactive results. A selection: hits, their analogues and other compounds. The true share with any hit is near 1.4%. Unless noted, no stated cut-off is given here; in the data, active means IC50 below about 9 µM; inactive means the rest.

For COc1nc(-c2ccccc2)ccc1-c1noc(-c2ccccc2)n1 the results were NR2E3 ag-1 1, NR2E3 ag-2 -101, NR1D1 modulator 14 and PG9 binder 1.
CN(C(=O)CSc1nc2cc(Cl)ccc2c(=O)n1Cc1ccco1)C1CCS(=O)(=O)C1 (centres undefined) was read as NR2E3 ag-1 0, NR2E3 ag-2 -11, NR1D1 modulator -6 and PG9 binder 0.
`COc1ccc(NC(=O)NNC(=O)COc2ccc3cc(Br)ccc3c2)cc1OC` gave NR2E3 ag-1 -274, NR2E3 ag-2 -11, NR1D1 modulator 77*, PG9 binder 18*, PG9 binder conf 29*, PGV04 Ab binding 39*, NR1D1 mod conf 65* and RORg DNA counter >40.
O=C(CN1CCOCC1)Nc1nc(-c2ccc(Cl)cc2)cs1 was read as NR2E3 ag-1 -1, NR2E3 ag-2 10, NR1D1 modulator 1 and PG9 binder -1.
COc1cc(C(=O)Nc2cccc(-c3nc4ncccc4o3)c2C)cc(OC)c1OC was read as NR2E3 ag-1 -3, NR2E3 ag-2 3, NR1D1 modulator 3 and PG9 binder 2.
Cc1cc(NC(=O)COc2ccc3oc4ccccc4c3c2)no1 was read as NR2E3 ag-1 7, NR2E3 ag-2 0, NR1D1 modulator 36*, PG9 binder 23*, PG9 binder conf 23*, PGV04 Ab binding 32* and NR1D1 mod conf 26*.
`CCCc1cc(=O)oc2cc(C)cc(O)c12` gave NR2E3 ag-1 4, NR2E3 ag-2 -8, NR1D1 modulator -1, PG9 binder 9.3*, PG9 binder conf 14* and PGV04 Ab binding 19*.
Screening O=C(NNc1ccccc1)C(=O)NNS(=O)(=O)c1ccc(CCCl)cc1 returned NR2E3 ag-1 0, NR2E3 ag-2 39, NR1D1 modulator -6 and PG9 binder -3.
For COc1ccccc1NC(=O)c1sc2ncn(Cc3ccccc3C)c(=O)c2c1C the results were NR2E3 ag-1 6, NR2E3 ag-2 22, NR1D1 modulator 62*, PG9 binder 52*, PG9 binder conf 55*, PGV04 Ab binding 74* and NR1D1 mod conf 23*.
Screening N#Cc1c(-n2ccnc2)cccc1-n1ccnc1 returned NR2E3 ag-1 -3, NR2E3 ag-2 -6, NR1D1 modulator 2 and PG9 binder -1.
N#Cc1c(-c2ccccc2)nc(-c2cccnc2)[nH]c1=O was read as NR2E3 ag-1 5, NR2E3 ag-2 -12, NR1D1 modulator -4 and PG9 binder 4.
O=c1cc(-c2ccccc2Cl)oc2ccc([N+](=O)[O-])c(O)c12 was read as NR2E3 ag-1 3, NR2E3 ag-2 -3, NR1D1 modulator -7 and PG9 binder 0.
COc1ccc(NC(=O)c2sc3cc(C(F)(F)F)cnc3c2-c2cccs2)cc1 was read as NR2E3 ag-1 0, NR2E3 ag-2 2, NR1D1 modulator 112*, PG9 binder 9.6*, PG9 binder conf 18*, PGV04 Ab binding 71*, NR1D1 mod conf 73* and RORg DNA counter >40.
COc1ccc(NC(=O)COC(=O)c2ccc3c(c2)OCO3)c(OC)c1 was read as NR2E3 ag-2 -25, NR1D1 modulator 175*, PG9 binder 22*, PG9 binder conf 33*, PGV04 Ab binding 29*, PG9 bind DR >67, PGV04 DR counter inactive, PG126 binding DR inactive, NR1D1 mod conf 180* and RORg DNA counter >40.
`O=C(O)C1CCN(S(=O)(=O)c2cccc3cccnc23)CC1` gave NR2E3 ag-1 -1, NR2E3 ag-2 -8, NR1D1 modulator 0 and PG9 binder -2.
CCOC(=O)C1CCCN(c2nnnn2-c2ccccc2)C1 (centres undefined) was read as NR2E3 ag-1 2, NR2E3 ag-2 0, NR1D1 modulator 0 and PG9 binder -2.
N#Cc1c(-c2cccs2)cc(C2CC2)nc1SCC(N)=O was read as NR2E3 ag-1 8, NR2E3 ag-2 -4, NR1D1 modulator 52*, PG9 binder 8.7*, PG9 binder conf 18*, PGV04 Ab binding 27*, NR1D1 mod conf 47* and RORg DNA counter >40.
`N#C/C(=C\c1ccc(Sc2ccc(Cl)cc2)o1)c1nc2ccccc2[nH]1` gave NR2E3 ag-1 1, NR2E3 ag-2 -56, NR1D1 modulator 3 and PG9 binder -1.
`COc1ccc(-c2noc(CCC(=O)NCC3CCCO3)n2)cc1OC` (centres undefined) gave NR2E3 ag-1 -1, NR2E3 ag-2 14, NR1D1 modulator 0, PG9 binder 11*, PG9 binder conf 4 and PGV04 Ab binding 7.
